ChEMBL document CHEMBL4715737, “New 1,3-thiazole derivatives and their biological and ultrastructural effects on Trypanosoma cruzi” (Eur J Med Chem, 2016)
pIC50: −log10 of the molar value. Activity calls are given as the source filed them. The rule behind the calls is not given here.

How the values were obtained:
[1] = target: Cruzipain (Trypanosoma cruzi) (UniProt P25779); test: Inhibition of recombinant Trypanosoma cruzi cruzain at 300 uM using Z-FR-AMC as substrate and measured at 12 sec interval for 5 mins by fluorimetric analysis relative to control
Cruzipain (Trypanosoma cruzi), sequence (P25779 123-467 limits assumed): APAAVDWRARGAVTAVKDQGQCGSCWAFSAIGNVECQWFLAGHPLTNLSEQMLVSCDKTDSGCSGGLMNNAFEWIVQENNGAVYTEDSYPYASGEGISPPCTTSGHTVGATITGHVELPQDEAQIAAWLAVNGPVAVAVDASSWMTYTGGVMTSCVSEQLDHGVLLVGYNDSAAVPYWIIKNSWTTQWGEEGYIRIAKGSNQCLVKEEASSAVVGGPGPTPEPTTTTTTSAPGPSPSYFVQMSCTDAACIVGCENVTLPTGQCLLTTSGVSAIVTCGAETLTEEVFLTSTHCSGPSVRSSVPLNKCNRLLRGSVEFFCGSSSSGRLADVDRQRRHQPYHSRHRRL
Method in brief: (§1)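 Cruzain (1 nM) in 0.1 M sodium acetate pH 5.5, 0.01% Triton X-100, 1 mM β-mercaptoethanol, substrate Z-FR-AMC, no pre-incubation. Fluorescence read at 25 °C every 12 s for 5 min; rates from initial velocities versus DMSO control. Screened at 300, 200 or 100 (solubility-limited). Where inhibition exceeded 80%, IC50 came from seven concentrations by four-parameter variable-slope regression. At least two independent experiments, each in triplicate.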

[2] = test system: Trypanosoma cruzi; test: Antiparasitic activity against Trypanosoma cruzi Y strain trypomastigotes assessed as reduction in parasite viability after 24 hrs by Neubauer chamber counting method; type: functional, organism-based
Method in brief: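 Y strain trypomastigotes collected from Vero cell supernatant, plated at 4 × 10^5 per well, treated in triplicate for 24 h at 37 °C, 5% CO2; benznidazole positive control. Motile (viable) parasites counted in Neubauer chamber, untreated wells = 100%. IC50 by nonlinear regression from at least seven concentrations.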

[3] = Selectivity index, ratio of >90% maximum non-toxic concentration for BALB/c mouse splenocyte to IC50 for Trypanosoma cruzi Y strain trypomastigotes; type: toxicity; conditions: splenocytes, read-out: Selectivity Index
Method in brief: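 SI computed as highest non-toxic splenocyte concentration (>90% 3H-thymidine incorporation, 24 h) divided by trypomastigote IC50 (24 h, Neubauer motility count).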

[4] = Cytotoxicity against BALB/c mouse splenocyte incubated for 24 hrs by [3H]-thymidine incorporation based counter beta irradiation method; type: cell-based; conditions: splenocytes
Method in brief: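 BALB/c splenocytes, 5 × 10^6 cells/well in RPMI-1640 + 10% inactivated FBS. Compounds from 10 mg/mL DMSO stock, serially diluted to […] (units as printed), in triplicate. Saponin 0.1 mg/mL positive control; medium + DMSO negative (=100%). 3H-thymidine 1.0 added, 24 h at 37 °C, 5% CO2, beta counting; highest concentration giving >90% incorporation taken as non-toxic.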

[5] = target: Cruzipain (Trypanosoma cruzi, UniProt P25779); test: Inhibition of recombinant Trypanosoma cruzi cruzain using Z-FR-AMC as substrate and measured at 12 sec interval for 5 mins by fluorimetric analysis
Cruzipain, sequence (P25779 whole entry): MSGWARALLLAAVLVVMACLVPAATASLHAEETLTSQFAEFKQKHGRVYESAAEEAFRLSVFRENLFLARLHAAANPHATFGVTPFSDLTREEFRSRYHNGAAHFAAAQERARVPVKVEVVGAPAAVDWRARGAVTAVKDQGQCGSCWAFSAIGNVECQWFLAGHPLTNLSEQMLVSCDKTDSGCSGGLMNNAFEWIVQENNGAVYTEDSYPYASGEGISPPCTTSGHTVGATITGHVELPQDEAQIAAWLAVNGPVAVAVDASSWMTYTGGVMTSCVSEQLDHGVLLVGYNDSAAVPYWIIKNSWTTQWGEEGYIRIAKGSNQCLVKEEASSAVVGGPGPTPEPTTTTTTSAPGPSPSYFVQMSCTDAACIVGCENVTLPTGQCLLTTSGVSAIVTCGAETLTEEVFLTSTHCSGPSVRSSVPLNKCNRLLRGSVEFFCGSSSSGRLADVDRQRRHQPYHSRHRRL
Method in brief: as §1, with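 “(solubility-limited).” for “(solubility-limited). Where inhibition exceeded 80%, IC50 came from seven concentrations by four-parameter variable-slope regression.”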

[6] = test system: Trypanosoma cruzi; test: Induction of morphological changes in Trypanosoma cruzi trypomastigotes assessed as contortion of parasite body and alteration in morphology and size of flagellum at 6.8 uM after 24 hrs by SEM analysis; type: functional, organism-based
Method in brief: (§2)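 Trypomastigotes cultured 24 h in RPMI 1640 pH 7.5 with 20 mM HEPES, 10% FBS, penicillin/streptomycin plus compound at 3.4 and 6.8. Parasites washed in PBS and fixed in 2.5% glutaraldehyde/4% formaldehyde in 0.1 M cacodylate pH 6.8, then postfixed in 2% OsO4. SEM samples were ethanol-dehydrated, critical-point dried and gold-coated. TEM samples were acetone-dehydrated, epon-embedded and stained with uranyl acetate/lead citrate. Untreated controls were included.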

[7] = test system: Trypanosoma cruzi; test: Induction of morphological changes in Trypanosoma cruzi trypomastigotes assessed as contortion of parasite body with presence of blebs in flagellum and parasite body at 3.4 uM after 24 hrs by SEM analysis; type: functional, organism-based; method in brief: as §2
[8] = test system: Trypanosoma cruzi; test: Induction of morphological changes in Trypanosoma cruzi trypomastigotes assessed as cytoplasmic vacuolization at 6.8 uM after 24 hrs by TEM analysis; type: functional, organism-based; method in brief: as §2
[9] = test system: Trypanosoma cruzi; test: Induction of morphological changes in Trypanosoma cruzi trypomastigotes assessed as mitochondrial swelling at 3.4 to 6.8 uM after 24 hrs by TEM analysis; type: functional, organism-based; conditions: dose 3.4-6.8 µM; method in brief: as §2
[10] = test system: Trypanosoma cruzi; test: Induction of morphological changes in Trypanosoma cruzi trypomastigotes assessed as alteration in reservosomes at 3.4 to 6.8 uM after 24 hrs by TEM analysis; type: functional, organism-based; conditions: dose 3.4-6.8 µM; method in brief: as §2
[11] = test system: Trypanosoma cruzi; test: Induction of morphological changes in Trypanosoma cruzi trypomastigotes assessed as formation of membrane blebs at 3.4 to 6.8 uM after 24 hrs by TEM analysis; type: functional, organism-based; conditions: dose 3.4-6.8 µM; method in brief: as §2
[12] = test system: Trypanosoma cruzi; test: Induction of morphological changes in Trypanosoma cruzi trypomastigotes assessed as membrane projections at 3.4 uM after 24 hrs by TEM analysis; type: functional, organism-based; method in brief: as §2
[13] = test system: Trypanosoma cruzi; test: Induction of morphological changes in Trypanosoma cruzi trypomastigotes assessed as abnormal chromatin condensation at 3.4 to 6.8 uM after 24 hrs by TEM analysis; type: functional, organism-based; conditions: dose 3.4-6.8 µM; method in brief: as §2
[14] = test system: Trypanosoma cruzi; test: Induction of cytoplasmic vacuolization, irreversible lesions and changes in parasitic morphology in Trypanosoma cruzi trypomastigotes after 24 hrs by TEM analysis; type: functional; conditions: dose 3.4-6.8 µM; method in brief: as §2
[15] = target: Cruzipain (Trypanosoma cruzi) (UniProt P25779); test: Inhibition of recombinant Trypanosoma cruzi cruzain at 200 uM using Z-FR-AMC as substrate and measured at 12 sec interval for 5 mins by fluorimetric analysis relative to control; method in brief: as §1

| Compound | inhibition [1] | pIC50 [2] | selectivity ratio [3] | MNTC at 24 h [4] | pIC50 [5] | further results |
| --- | --- | --- | --- | --- | --- | --- |
| CC/C(=N\Nc1nc(-c2ccccc2)c(C)s1)c1cccc(Br)c1 | 99.5% | 5.32 | 2.6 | 12.5 µM | 6.29 | – |
| CC/C(=N\Nc1nc(-c2ccc(OC)cc2)cs1)c1cccc(Br)c1 | 72% | 5.42 | 31.3 | 120 µM | – | Activity [6]: Active; Activity [7]: Active; Activity [8]: Active; Activity [9]: Active; Activity [10]: Active; Activity [11]: Active; Activity [12]: Active; Activity [13]: Active; Activity [14]: Dose-dependent effect |
| CC/C(=N\Nc1nc(-c2ccc3ccccc3c2)cs1)c1cccc(Br)c1 | 88.2% | 4.29 | > 4.5 | > 229 µM | 5.02 | – |
| CC/C(=N\N=c1/scc(-c2ccccc2)n1-c1ccccc1)c1cccc(Br)c1 | – | 4.27 | 0.9 | 50.8 µM | – | – |
| CC/C(=N\NC(N)=S)c1cccc(Br)c1 | – | 5.62 | – | 34.9 µM | – | – |
| CC/C(=N\Nc1nc(-c2ccc(F)cc2)cs1)c1cccc(Br)c1 | 95.8% | 3.84 | 0.8 | 124 µM | 4.78 | – |
| CC/C(=N\Nc1nc(-c2ccc([N+](=O)[O-])cc2)cs1)c1cccc(Br)c1 | 68.9% | 4.22 | > 3.9 | > 232 µM | – | – |
| CC/C(=N\Nc1nc(-c2ccc(-c3ccccc3)cc2)cs1)c1cccc(Br)c1 | 18.1% | 5.47 | > 64.5 | > 216 µM | – | – |
| CC/C(=N\Nc1nc(-c2ccc(Cl)cc2)cs1)c1cccc(Br)c1 | 90.4% | 3.85 | 0.8 | 119 µM | 4.49 | – |
| CC/C(=N\N=C(/S)NC)c1cccc(Br)c1 | – | 4.44 | 0.9 | 33.3 µM | – | inhibition [15]: 11.7% |
| CC/C(=N\Nc1nc(-c2ccc(Br)cc2)c(C)s1)c1cccc(Br)c1 | 100% | 5.24 | 3.6 | 20.9 µM | 5.42 | – |
| CC/C(=N\N=C(/S)Nc1ccccc1)c1cccc(Br)c1 | – | 4.88 | 10.4 | 138 µM | – | inhibition [15]: 49.5% |
| CC/C(=N\Nc1nc(-c2cccc([N+](=O)[O-])c2)cs1)c1cccc(Br)c1 | 85.3% | 4.82 | 1.5 | 23.2 µM | 4.84 | – |
| CC/C(=N\Nc1nc(-c2ccc(Cl)cc2Cl)cs1)c1cccc(Br)c1 | 99.7% | 4.23 | 0.9 | 54.9 µM | 4.82 | – |
| CC/C(=N\N=c1/scc(-c2ccc(OC)cc2)n1C)c1cccc(Br)c1 | – | 4.12 | 0.7 | 58.1 µM | – | inhibition [15]: 33.1% |
| O=C(Cn1ccnc1[N+](=O)[O-])NCc1ccccc1 [BENZNIDAZOLE] | – | – | 15.4 | – | – | – |
| CC/C(=N\Nc1nc(-c2ccccc2)cs1)c1cccc(Br)c1 | 80.7% | 5.26 | 11.7 | 64.7 µM | 4.35 | – |
| CC/C(=N\Nc1nc(-c2ccc(Cl)c(Cl)c2)cs1)c1cccc(Br)c1 | 86.8% | 3.89 | 0.4 | 54.9 µM | 4.95 | – |
| CC/C(=N\Nc1nc(-c2ccc(C)cc2)cs1)c1cccc(Br)c1 | 97.7% | 4.78 | 7.5 | 125 µM | 4.72 | – |
